Shown are actives, neighbours in structure and some others; about 29% of the full set was active somewhere.
CYP2C9 act: human CYP2C9 activators, primary screen, biochemical, luminescence. Cytochrome P450 2C9 (Homo sapiens), P11712. activation factor at 5 µM. 96,000 tested, 1.4% active. recombinant CYP2C9, luciferin-H conversion; hits give high values; factor 1 = untreated enzyme, 0 = blocked. AID 1024, 2008;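 active = activation factor of 2 or more for CYP2C9 at a 5 µM dose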;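 also: 0 = sulfaphenazole-blocked wells and 1 = vehicle-only wells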
Target sequence (P11712 whole entry, looked up): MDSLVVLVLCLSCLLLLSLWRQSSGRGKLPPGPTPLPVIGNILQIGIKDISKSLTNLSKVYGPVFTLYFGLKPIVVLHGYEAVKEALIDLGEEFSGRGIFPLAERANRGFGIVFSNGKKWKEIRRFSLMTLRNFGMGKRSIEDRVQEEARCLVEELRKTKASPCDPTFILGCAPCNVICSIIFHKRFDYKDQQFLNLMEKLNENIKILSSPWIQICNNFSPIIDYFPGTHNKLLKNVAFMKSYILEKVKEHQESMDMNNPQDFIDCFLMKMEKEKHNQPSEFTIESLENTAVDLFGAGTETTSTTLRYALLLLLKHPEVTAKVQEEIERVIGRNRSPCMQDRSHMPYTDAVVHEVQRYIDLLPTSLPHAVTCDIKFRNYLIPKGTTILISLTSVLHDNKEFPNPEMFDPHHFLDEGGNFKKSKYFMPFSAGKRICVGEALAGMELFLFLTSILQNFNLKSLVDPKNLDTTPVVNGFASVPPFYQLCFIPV
tolC growth inh: growth inhibitors of E. coli tolC mutant, primary screen, strain BW25113 ΔtolC::kan, 384-well; OD615; growth inhibition, % at 10 µM (by protocol); 65,000 tested, 2.2% active; AID 573, 2007;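 active = growth inhibition at or above a cutoff equal to the mean over every tested compound plus 3 SD, cut at about 60% in these data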;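 also: growth measured after 20 h incubation at 37 °C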
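Doses: one dose of 10 µM final / Material: E. coli BW25113 ΔtolC::kan, tolC deletion mutant strain / Buffer or medium: LB with kanamycin 50 µg/mL / Evaluation: percent growth inhibition / Detection: optical density read at 615 nm / Incubation: 37 °C, 20 h exposure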
CYP2C19 act: human CYP2C19 activators, primary screen, biochemical, luminescence; Cytochrome P450 2C19 (Homo sapiens), P33261; recombinant CYP2C19, luciferin-H EGE luminescence; hits give high values; 0 = fully inhibited enzyme, 1 = untreated enzyme; activation factor at 5 µM; 96,000 tested, under 10 active;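 active = activation factor of at least 2 at 5 µM in the primary screen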;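 also: 0 = wells with 2.5 mM tranylcypromine and 1 = vehicle-only wells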
CYP2C9 inhib: blockers of cytochrome P450 2C9 activity – biochemical, luminescence, ADME assay, primary screen; P11712; CYP2C9 Supersomes, luciferin-H conversion; inhibition, % at 5 µM; 96,000 tested, 20% active; AID 777, 2007;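 active = blocking of liver enzyme CYP2C9 beyond about 50% at 5 µM, limit read from the data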
CYP2C19 inhib: blockers of cytochrome P450 2C19 activity – biochemical, luminescence, ADME assay, primary screen; CYP2C19 Supersomes, luciferin-H EGE luminescence, 30 min; AID 778, 2007; 96,000 tested, 21% active; inhibition, % at 5 µM;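 active = CYP2C19 inhibition above a set limit at 5 µM in the primary screen, cut at about 50% in these data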;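 also: plate controls were negative control wells for no effect and 2.5 mM tranylcypromine positive control for full effect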
E coli WT exp: growth inhibitors of wild-type E. coli, primary screen, strain BW25113, expanded library, OD600; 98,000 tested, 0.15% active; growth inhibition, % at 100 µM; OD600 absorbance; AID 710, 2007;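 active = growth inhibition above about 50% at one test dose, limit read from the data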;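 also: growth measured after 20 h incubation at 37 °C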
* = called active by the depositor; . = not tested or not shown.

SMILES	CYP2C9 act	tolC growth inh	CYP2C19 act	CYP2C9 inhib	CYP2C19 inhib	E coli WT exp
COc1cc(C)c(Cl)cc1S(=O)(=O)n1ccnc1C	1.5	.	0.1	-52.3	92.4*	2.0
Cc1ccc2nc(C3CCN(CC(=O)N4CCCCCC4)CC3)[nH]c2c1	0.9	-9.3	1	9.9	3.7	-4.0
CSc1nsc(SCC(=O)NC2CCCCC2)n1	1	4.6	0	1.4	95.9*	3.0
CNC(=O)Nc1ccccc1NC(=O)NC	1.2	2.8	1.1	-16.6	-8.2	-1.0
Cc1cc(C(=O)Nc2ccccc2C#N)n(-c2ccccc2)n1	0.4	-14.4	0.6	57.0*	40.8	-1.0
Clc1ccc(-c2onc3c2CCCC3)cc1	0.8	.	0.9	18.2	12.3	4.0
CC(C)Oc1ccccc1C1CC(=O)Nc2c1c(=O)n(C)c(=O)n2C (stereo not drawn)	1.1	.	1.1	-7.6	-10.6	3.0
CCS(=O)(=O)N1CCC(C(=O)NCc2cccc(OC)c2)CC1	1	3.2	1	-0.6	-4.4	5.0
CCSc1ncc(/C=N/Nc2ccccc2)n1C	0.5	.	0.6	51.9*	43.5	2.0
Cc1ccc(N2C(N)=C(C#N)C3(C(=O)N(C)c4ccccc43)C3=C2CC(C)(C)CC3=O)cc1Cl (stereo not drawn)	0.5	.	0.9	54.4*	12.5	-4.0
COC(=O)c1ccc(C2CC(=O)NC3=C2C(=O)CCC3)cc1 (stereo not drawn)	1.1	-17.0	0.9	-9.3	8.7	0.0
CC(NC(=O)Cn1nc(-c2ccccc2)c2ccccc2c1=O)c1ccccc1 (stereo not drawn)	0.8	.	0.1	24.7	88.6*	-7.0
COc1cc(-c2nc(S(=O)(=O)c3ccc(C)cc3)c(N(C)C)o2)cc(OC)c1OC	0.4	-3.7	0.9	55.8*	13.4	-6.0
CC(CC1C(C#N)=C(N)OC2=C1C(=O)CCC2)c1ccccc1 (stereo not drawn)	0.1	2.8	0.1	87.8*	92.6*	12.0
COc1ccccc1NC(=O)N(Cc1ccco1)Cc1cc2cccc(C)c2[nH]c1=O	0.2	23.3	0.1	81.9*	89.6*	-16.0
CC(Cc1cccs1)NC(=O)Nc1ccc(Cl)cc1 (stereo not drawn)	0.7	.	0.3	29.8	68.5*	10.0
CN(C)CCNc1oc(COc2ccc(Cl)cc2)nc1C#N	0.9	-9.4	0.7	13.1	26.8	13.0
O=C(Cn1nnc(-c2ccccc2NC(=O)c2ccco2)n1)Nc1ccccc1	0.1	7.6	0.7	92.1*	32.3	-7.0
CCOC(=O)c1c(C)[nH]c(=S)c(C#N)c1-c1ccc(OC)cc1	0.2	.	0.6	77.7*	39.4	9.0
O=c1[nH]c(SCc2ccccc2Cl)nc2c1CCC2	0.9	14.5	1.1	12.9	-7.5	-7.0
CCS(=O)(=O)NCc1ccc2[nH]c3c(c2c1)CCCC3	0.3	15.3	0.6	73.8*	38.2	8.0
CCc1nnc(NC(=O)c2ccc(OC)cc2OC)s1	0.7	3.1	0.8	26.9	21.4	-5.0
Cc1ccc2c(CC(=O)Nc3nc(C)cs3)coc2c1	0.8	37.3	0.8	23.0	24.1	7.0
CCOC(=O)c1c(C)[nH]c(N=Nc2ccccc2C)c1C	0	.	0.2	95.3*	83.4*	-5.0
Cc1ccc(C)c(N2CCN(C(=O)CNS(=O)(=O)c3cccs3)CC2)c1	0.5	.	0.5	50.2*	54.2*	-10.0
SMILES	CYP2C9 act	tolC growth inh	CYP2C19 act	CYP2C9 inhib	CYP2C19 inhib	E coli WT exp
COc1cc(/C=C(/C(=O)c2cccs2)c2nc3ccccc3[nH]2)cc(OC)c1O	0.1	.	0.5	85.5*	51.2*	3.0
CCCCC(=O)Nc1cccc(-c2nnc(-c3ccccc3)o2)c1	0.3	67.8*	0.5	74.6*	52.5*	-5.0
CCCCSc1nnc([C@@H](NC(=O)OC(C)(C)C)C(C)C)o1	0.6	13.3	0.5	43.9	50.2*	-3.0
O=C(Cc1c(F)cccc1Cl)Nc1cccnc1	0.9	-5.1	0.6	5.8	39.2	15.0
O=C1OCCC1Sc1nnc(-c2ccc(O)cc2)o1 (stereo not drawn)	1.2	.	0.6	-18.3	41.7	5.0
CCN(CC(=O)Nc1ccc([N+](=O)[O-])cc1OC)c1ccccc1	0.2	.	0.5	77.8*	53.0*	-8.0
CCN(CCCNC(=O)CCc1nc(-c2ccc(OC)cc2)no1)c1cccc(C)c1	0.1	57.1	0.1	87.2*	93.3*	-4.0
O=C(CSc1n[nH]c(-c2ccc(S(=O)(=O)N3CCCCC3)cc2)n1)Nc1nccs1	0.1	-21.8	1	87.1*	3.6	2.0
Cc1nc(-n2nnc3ccccc32)c2c3c(sc2n1)CCCC3	0.4	45.6	0.5	59.4*	54.8*	4.0
COc1cccc(C(=O)C2CN(c3ccccc3)CC2c2ccc(Cl)cc2)c1 (stereo not drawn)	0.8	.	1	22.1	4.0	-12.0
CCC(Sc1nnc(-c2ccc(C)c(Cl)c2)n1CC)C(=O)Nc1nccs1 (stereo not drawn)	0.6	81.0*	0.5	43.8	49.2	14.0
CC(C)Cn1nc(NC(=O)C(C)(C)C)c2cc3ccccc3nc21	0.5	23.6	0.6	51.7*	35.9	8.0
C=CCn1c(NC(=O)c2ccc(C)cc2)c(C#N)sc1=N	1.1	-18.2	1	-9.0	-1.7	-4.0
c1ccc(-c2nc(N3CCCCCC3)c3ccccc3n2)nc1	0.5	100.0*	1.1	48.5	-10.0	26.0
O=C1Nc2cc(Cl)cnc2N2CCCC12 (stereo not drawn)	0.2	8.5	0.5	83.2*	46.4	6.0
CC(=O)Nc1ccc(SCC(=O)N(CCC#N)c2cc(C)cc(C)c2)cc1	0.3	.	0.2	70.1*	81.7*	0.0
CN1CCN(Cn2cc(/C=C/C(=O)c3ccccc3)c3ccccc32)CC1	0	.	0.2	95.7*	81.4*	4.0
CC1CC(NC(=O)c2ncn[nH]2)CC(C)(C)C1 (stereo not drawn)	1.1	.	0.8	-8.1	16.4	-7.0
O=C(NCC1c2ccccc2CCN1C(=O)CN1C(=O)c2ccccc2C1=O)C1CCCCC1 (stereo not drawn)	0.3	.	1.1	72.0*	-7.6	4.0
COC(=O)CC1SCCNC1=O (stereo not drawn)	1.2	-20.9	1.2	-17.9	-17.5	8.0
COc1ccc(C(=O)O)cc1S(=O)(=O)NCCCN1CCCC1=O	1	-4.9	1	1.5	-0.2	4.0
Cc1ccc(C2C(C(=O)c3cc4ccccc4o3)=C(O)C(=O)N2CCCN(C)C)cc1 (stereo not drawn)	.	1.2	.	.	.	.
O=c1c(C(c2ccccc2)c2c(O)sc3ccccc3c2=O)c(O)sc2ccccc12	0.1	.	1	94.9*	1.3	-11.0
O=C(CN1C(=O)c2ccccc2C1=O)N1CCCCC1	1.2	-15.0	1.1	-22.8	-10.8	3.0
O=C(Nc1cnn(Cc2ccc(Cl)cc2Cl)c1)c1noc2c1CCCC2	.	71.2*	.	.	.	-6.0

Screens from PubChem BioAssay.
